As a reminder, the IC50 is the concentration at which inhibition is half-maximal. Higher therefore signals weaker potency. Usually Ki stands for a dissociation constant, usually derived from enzyme kinetics or from competition with a known ligand. Read a high Ki as lower affinity.

The text below walks through data of ChEMBL document CHEMBL3112490, “Ionic liquid mediated synthesis of mono- and bis-spirooxindole-hexahydropyrrolidines as cholinesterase inhibitors and their molecular docking studies” (Bioorg Med Chem, 2014).

Experiment [1] deals with T1, Cholinesterase (Equus caballus, UniProt P81908). The experiment in a line: Inhibition of equine serum BChE using S-butyrylthiocholine chloride as substrate preincubated for 15 mins followed by substrate addition by Ellman's method. The procedure, abridged: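 Modified Ellman assay with equine serum BChE in 0.1 M sodium phosphate, pH 8. Enzyme preincubated with sample (DMSO, 1% final) for 15 min at 25 °C. DTNB (10 mM stock) then added, followed by S-butyrylthiocholine chloride (14 mM stock). Triplicates, blank-corrected; % inhibition calculated relative to control.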

For experiment [2], the target named is T2, Acetylcholinesterase (Homo sapiens, UniProt P22303). The experiment in a line: Inhibition of AChE (unknown origin) using acetylthiocholine iodide as substrate preincubated for 15 mins followed by substrate addition by Ellman's method.
Experiment [3] can be described thus: Selectivity ratio of IC50 for equine serum BChE to IC50 for AChE (unknown origin).
Experiment [4] is described as follows: Selectivity index, ratio of IC50 for AChE (unknown origin) to IC50 for equine serum BChE.
The target in experiment [5] is T2, Acetylcholinesterase. The experiment in a line: Competitive inhibition of AChE (unknown origin) using acetylthiocholine iodide as substrate by Dixon plot analysis. The procedure, abridged: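 Ellman kinetics on AChE, added as a 0.09 units/mL solution, in pH 8 phosphate buffer with a 15 min 25 °C preincubation. Inhibitor at 0, 0.70 and 1.40 µM; acetylthiocholine iodide at 1, 2, 4 and 8 mM; DTNB detection at 412 nm. Mode, Km and Vmax from Lineweaver–Burk plots; Ki from Dixon plot.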

Experiment [6] deals with T1, Cholinesterase. Nature of the experiment: Mixed-type inhibition of equine serum BChE using S-butyrylthiocholine chloride as substrate by Dixon plot analysis. Summed up: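 Equine serum BChE run in the same Ellman kinetic format, pH 8, with a 15 min 25 °C preincubation. Inhibitor at 0, 0.90 and 1.81 µM; S-butyrylthiocholine chloride at 1, 2, 4 and 8 mM; read at 412 nm. Inhibition mode, Km and Vmax taken from Lineweaver–Burk plots; Ki from Dixon plot.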

T2 sequence (P22303 whole entry): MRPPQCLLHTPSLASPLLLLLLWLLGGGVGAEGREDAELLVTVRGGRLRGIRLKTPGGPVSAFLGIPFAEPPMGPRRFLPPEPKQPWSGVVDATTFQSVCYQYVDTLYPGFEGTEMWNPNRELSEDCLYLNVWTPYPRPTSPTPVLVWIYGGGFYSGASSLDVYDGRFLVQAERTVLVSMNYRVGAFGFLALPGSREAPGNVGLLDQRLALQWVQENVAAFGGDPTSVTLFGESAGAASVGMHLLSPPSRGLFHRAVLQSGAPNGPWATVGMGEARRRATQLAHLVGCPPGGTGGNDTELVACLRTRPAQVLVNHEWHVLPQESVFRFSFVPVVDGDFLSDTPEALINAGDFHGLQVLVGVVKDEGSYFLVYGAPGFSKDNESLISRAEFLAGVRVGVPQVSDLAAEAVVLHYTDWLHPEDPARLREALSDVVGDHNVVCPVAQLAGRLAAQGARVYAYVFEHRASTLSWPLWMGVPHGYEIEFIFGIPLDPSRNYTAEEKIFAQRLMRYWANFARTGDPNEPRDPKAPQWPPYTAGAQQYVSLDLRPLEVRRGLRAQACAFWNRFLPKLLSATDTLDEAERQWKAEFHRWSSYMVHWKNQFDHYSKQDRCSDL
T1 sequence (P81908 whole entry): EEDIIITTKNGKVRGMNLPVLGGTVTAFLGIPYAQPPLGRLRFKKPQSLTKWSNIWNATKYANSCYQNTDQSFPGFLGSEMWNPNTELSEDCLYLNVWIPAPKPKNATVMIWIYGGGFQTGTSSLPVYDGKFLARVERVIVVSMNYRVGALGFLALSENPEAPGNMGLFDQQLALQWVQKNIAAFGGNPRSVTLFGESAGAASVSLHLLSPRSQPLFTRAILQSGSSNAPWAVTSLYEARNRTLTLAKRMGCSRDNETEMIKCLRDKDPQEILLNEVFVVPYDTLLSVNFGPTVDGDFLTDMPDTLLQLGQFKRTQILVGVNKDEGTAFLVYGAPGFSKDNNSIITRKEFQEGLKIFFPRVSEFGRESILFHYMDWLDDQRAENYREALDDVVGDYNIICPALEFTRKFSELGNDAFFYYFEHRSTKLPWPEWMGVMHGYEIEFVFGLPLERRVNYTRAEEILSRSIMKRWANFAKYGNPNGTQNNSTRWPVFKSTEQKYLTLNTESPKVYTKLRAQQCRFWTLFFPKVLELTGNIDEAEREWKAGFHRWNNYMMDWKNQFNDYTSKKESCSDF

Regarding `C=CC(=O)N1C/C(=C\c2cccc([N+](=O)[O-])c2)C(=O)[C@@]2(C1)[C@H](c1cccc([N+](=O)[O-])c1)CN(C)[C@]21C(=O)Nc2ccccc21` (racemic), the IC50 is 7.74 µM at Cholinesterase [1] and 5.34 µM against Acetylcholinesterase [2]. Moreover, the Ratio IC50 in experiment [3] is 1.45; in experiment [4], 0.69.
On to `CN1CC[C@@H](C(=O)N2C/C(=C\c3ccc(F)cc3)C(=O)[C@@]3(C2)[C@H](c2ccc(F)cc2)CN(C)[C@]32C(=O)Nc3ccccc32)[C@@]12C(=O)Nc1ccccc12` (racemic), for which the half-inhibitory concentration (IC50) against Cholinesterase [1] is 7.82 µM; against Acetylcholinesterase [2], 2.35 µM. For the same molecule, the Ki at Acetylcholinesterase [5] was found to be 2010 nM. In addition, the results for the Ratio IC50 in experiment [3] and in experiment [4] were 3.33 and 0.3, respectively.
Take `C=CC(=O)N1C/C(=C\c2ccccc2Cl)C(=O)[C@@]2(C1)[C@H](c1ccccc1Cl)CN(C)[C@]21C(=O)Nc2ccccc21` (racemic): the IC50 against Cholinesterase [1] was determined as 4.2 µM; against Acetylcholinesterase [2], 5.12 µM. Also, the Ratio IC50 in experiment [3] is 0.82; in experiment [4], 1.22.
Taken in the same sequence, the figures for `C=CC(=O)N1C/C(=C\c2ccc(Cl)cc2Cl)C(=O)[C@@]2(C1)[C@H](c1ccc(Cl)cc1Cl)CN(C)[C@]21C(=O)Nc2ccccc21` (racemic) were 5.32 µM, 6.14 µM, 0.87 and 1.15.
Consider `C=CC(=O)N1C/C(=C\c2ccccc2OC)C(=O)[C@@]2(C1)[C@H](c1ccccc1OC)CN(C)[C@]21C(=O)Nc2ccccc21` (racemic), for which the IC50 came to 4.22 µM at Cholinesterase [1] and 4.1 µM at Acetylcholinesterase [2]. Moreover, the Ratio IC50 is 1.03 in experiment [3] and 0.97 in experiment [4].
`C=CC(=O)N1C/C(=C\c2ccccc2F)C(=O)[C@@]2(C1)[C@H](c1ccccc1F)CN(C)[C@]21C(=O)Nc2ccccc21` (racemic): the figures for the half-maximal inhibitory concentration (IC50) against Cholinesterase [1] and at Acetylcholinesterase [2] were 3.21 µM and 6.88 µM, respectively. This molecule came in with a Ki at Cholinesterase [6] of 6.76 µM. Also, the Ratio IC50 turned out to be 0.47 in experiment [3] and 2.14 in experiment [4].
For `CN1CC[C@@H](C(=O)N2C/C(=C\c3cccc4ccccc34)C(=O)[C@@]3(C2)[C@H](c2cccc4ccccc24)CN(C)[C@]32C(=O)Nc3ccccc32)[C@@]12C(=O)Nc1ccccc12` (racemic), the IC50 worked out at 19.1 µM against Cholinesterase [1] and 4.93 µM against Acetylcholinesterase [2]. The results for the Ratio IC50 in experiment [3] and in experiment [4] were 3.88 and 0.26, respectively.
On to `C=CC(=O)N1C/C(=C\c2ccc(C)cc2)C(=O)[C@@]2(C1)[C@H](c1ccc(C)cc1)CN(C)[C@]21C(=O)Nc2ccccc21` (racemic), for which the IC50 was 9.28 µM against Cholinesterase [1] and 7.49 µM against Acetylcholinesterase [2]. In addition, the Ratio IC50 in experiment [3] was 1.24; in experiment [4], 0.81.
Taken in the same sequence, the figures for `CN1CC[C@@H](C(=O)N2C/C(=C\c3ccc(Cl)cc3Cl)C(=O)[C@@]3(C2)[C@H](c2ccc(Cl)cc2Cl)CN(C)[C@]32C(=O)Nc3ccccc32)[C@@]12C(=O)Nc1ccccc12` (racemic) were 17.9 µM, 4.42 µM, 4.05 and 0.25.
Taken in the same sequence, the figures for `C=CC(=O)N1C/C(=C\c2ccc(F)cc2)C(=O)[C@@]2(C1)[C@H](c1ccc(F)cc1)CN(C)[C@]21C(=O)Nc2ccccc21` (racemic) were 3.39 µM, 7.8 µM, 0.43 and 2.3.
Taken in the same sequence, the figures for `CN1CC[C@@H](C(=O)N2C/C(=C\c3ccc(Cl)cc3)C(=O)[C@@]3(C2)[C@H](c2ccc(Cl)cc2)CN(C)[C@]32C(=O)Nc3ccccc32)[C@@]12C(=O)Nc1ccccc12` (racemic) were 9.44 µM, 6.14 µM, 1.54 and 0.65.
Regarding `COc1ccccc1/C=C1\CN(C(=O)[C@@H]2CCN(C)[C@]23C(=O)Nc2ccccc23)C[C@]2(C1=O)[C@H](c1ccccc1OC)CN(C)[C@]21C(=O)Nc2ccccc21` (racemic), the IC50 at Cholinesterase [1] came to 10.4 µM; against Acetylcholinesterase [2], 4.73 µM. Moreover, the Ratio IC50 in experiment [3] is 2.2; in experiment [4] it was 0.45.
As to `CN1CC[C@@H](C(=O)N2C/C(=C\c3ccccc3F)C(=O)[C@@]3(C2)[C@H](c2ccccc2F)CN(C)[C@]32C(=O)Nc3ccccc32)[C@@]12C(=O)Nc1ccccc12` (racemic), the figures for the IC50 on Cholinesterase [1] and at Acetylcholinesterase [2] were 7.44 µM and 6.18 µM, respectively. Besides, the Ratio IC50 in experiment [3] was 1.2; in experiment [4] it was 0.83.
As for `C=CC(=O)N1C/C(=C\c2ccc(Cl)cc2)C(=O)[C@@]2(C1)[C@H](c1ccc(Cl)cc1)CN(C)[C@]21C(=O)Nc2ccccc21` (racemic), the IC50 against Cholinesterase [1] was 6.77 µM; against Acetylcholinesterase [2], 8.4 µM. For the same molecule, the Ratio IC50 was found to be 0.81 in experiment [3] and 1.24 in experiment [4].
`Cc1ccccc1/C=C1\CN(C(=O)[C@@H]2CCN(C)[C@]23C(=O)Nc2ccccc23)C[C@]2(C1=O)[C@H](c1ccccc1C)CN(C)[C@]21C(=O)Nc2ccccc21` (racemic): the figures for the IC50 at Cholinesterase [1] and against Acetylcholinesterase [2] were 12.5 µM and 9.43 µM, respectively. The Ratio IC50 worked out at 1.33 in experiment [3] and 0.75 in experiment [4].
`C=CC(=O)N1C/C(=C\c2ccccc2)C(=O)[C@@]2(C1)[C@H](c1ccccc1)CN(C)[C@]21C(=O)Nc2ccccc21` (racemic): the IC50 against Cholinesterase [1] amounted to 7.52 µM; on Acetylcholinesterase [2], 8.74 µM. Moreover, the values for the Ratio IC50 in experiment [3] and in experiment [4] were 0.86 and 1.16, respectively.
Taken in the same sequence, the figures for `CN1CC[C@@H](C(=O)N2C/C(=C\c3ccccc3)C(=O)[C@@]3(C2)[C@H](c2ccccc2)CN(C)[C@]32C(=O)Nc3ccccc32)[C@@]12C(=O)Nc1ccccc12` (racemic) were 9.34 µM, 2.63 µM, 3.55 and 0.28.
For `CN1CC[C@@H](C(=O)N2C/C(=C\c3cccc([N+](=O)[O-])c3)C(=O)[C@@]3(C2)[C@H](c2cccc([N+](=O)[O-])c2)CN(C)[C@]32C(=O)Nc3ccccc32)[C@@]12C(=O)Nc1ccccc12` (racemic) the same measures were 12.3 µM, 2.47 µM, 5 and 0.2.
Taken in the same sequence, the figures for `Cc1ccc(/C=C2\CN(C(=O)[C@@H]3CCN(C)[C@]34C(=O)Nc3ccccc34)C[C@]3(C2=O)[C@H](c2ccc(C)cc2)CN(C)[C@]32C(=O)Nc3ccccc32)cc1` (racemic) were 11.3 µM, 7.67 µM, 1.47 and 0.68.
As to `C=CC(=O)N1C/C(=C\c2cccc3ccccc23)C(=O)[C@@]2(C1)[C@H](c1cccc3ccccc13)CN(C)[C@]21C(=O)Nc2ccccc21` (racemic), the concentration for half-maximal inhibition (IC50) on Cholinesterase [1] is 8.85 µM; on Acetylcholinesterase [2], 7.59 µM. For the same molecule, the values for the Ratio IC50 in experiment [3] and in experiment [4] were 1.17 and 0.86, respectively.
Regarding `CN1CC[C@@H](C(=O)N2C/C(=C\c3ccccc3Cl)C(=O)[C@@]3(C2)[C@H](c2ccccc2Cl)CN(C)[C@]32C(=O)Nc3ccccc32)[C@@]12C(=O)Nc1ccccc12` (racemic), the IC50 came to 9.38 µM against Cholinesterase [1] and 5.19 µM against Acetylcholinesterase [2]. The Ratio IC50 in experiment [3] turned out to be 1.81; in experiment [4] it was 0.55.
Taken in the same sequence, the figures for `C=CC(=O)N1C/C(=C\c2ccccc2C)C(=O)[C@@]2(C1)[C@H](c1ccccc1C)CN(C)[C@]21C(=O)Nc2ccccc21` (racemic) were 3.86 µM, 3.97 µM, 0.97 and 1.03.
